Reference: PMC7047575 (The AAPS journal, 2018)
Structures can show the parent of a compound that is named as a salt.

Legend:
[1] = tested on: nAChRs; details: cited from earlier work
[2] = molecular target: DAT (Rattus norvegicus, UniProt P23977); experiment: Synaptosomal [3H]DA uptake, rat striatal synaptosomes; format: biochemical
[3] = molecular target: hERG channels (Homo sapiens, UniProt Q12809); experiment: [3H]Dofetilide binding to hERG channels on HEK-293 cell membranes
[4] = molecular target: α4β2 nAChRs (Rattus norvegicus, UniProt P09483+P12390); experiment: [3H]NIC binding to rat brain membranes; details: 0.1 nM - 0.1 mM
[5] = molecular target: VMAT2 (Rattus norvegicus, UniProt Q01827); experiment: Vesicular [3H]DA uptake, rat striatal synaptic vesicles; format: biochemical
[6] = tested on: METH-sensitized locomotor activity; experiment: METH-induced hyperactivity in METH-sensitized rats, GZ-11610 oral; format: in vivo, rat; details: 5.6-300 mg/kg
[7] = molecular target: α7 nAChRs (Rattus norvegicus, UniProt Q05941); experiment: [3H]MLA binding to rat brain membranes; details: 0.1 nM - 0.1 mM
Summary of the method: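 Membranes from rat whole brain minus cortex and cerebellum, washed by repeated 31,000 g spins, with a 10 min 37°C incubation. Binding used 100–140 μg protein, test compound at 7–9 concentrations (0.1 nM–0.1 mM), and [3H]MLA added at 3 nM, in HEPES saline buffer pH 7.5, for 60 min at room temperature. Nonspecific binding was defined with 10 μM nicotine. Read-out by PEI-GF/B filtration and scintillation; n=3.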

[8] = molecular target: SERT (Rattus norvegicus, UniProt P31652); experiment: Synaptosomal [3H]5-HT uptake, rat striatal synaptosomes; format: biochemical
[9] = tested on: METH-sensitized locomotor activity; experiment: METH-induced hyperactivity in METH-sensitized rats, GZ-11610 s.c.; format: in vivo, rat; details: 1-30 mg/kg, 15 min before METH 1 mg/kg s.c., vs vehicle
[10] = cited from earlier work
[11] = tested on: locomotor activity; experiment: Locomotor sensitization to repeated METH administration; format: in vivo, rat
Summary of the method: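 Rats randomly assigned to METH or saline groups. Day 0: 60 min chamber habituation without injection. Distance traveled on Days 1 and 10 compared with saline controls and with Day 1.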

[12] = tested on: cells co-expressing VMAT2 and DAT; details: dissociated cells co-expressing VMAT2 and DAT; cited from earlier work

hERG channels, sequence (Q12809 whole entry): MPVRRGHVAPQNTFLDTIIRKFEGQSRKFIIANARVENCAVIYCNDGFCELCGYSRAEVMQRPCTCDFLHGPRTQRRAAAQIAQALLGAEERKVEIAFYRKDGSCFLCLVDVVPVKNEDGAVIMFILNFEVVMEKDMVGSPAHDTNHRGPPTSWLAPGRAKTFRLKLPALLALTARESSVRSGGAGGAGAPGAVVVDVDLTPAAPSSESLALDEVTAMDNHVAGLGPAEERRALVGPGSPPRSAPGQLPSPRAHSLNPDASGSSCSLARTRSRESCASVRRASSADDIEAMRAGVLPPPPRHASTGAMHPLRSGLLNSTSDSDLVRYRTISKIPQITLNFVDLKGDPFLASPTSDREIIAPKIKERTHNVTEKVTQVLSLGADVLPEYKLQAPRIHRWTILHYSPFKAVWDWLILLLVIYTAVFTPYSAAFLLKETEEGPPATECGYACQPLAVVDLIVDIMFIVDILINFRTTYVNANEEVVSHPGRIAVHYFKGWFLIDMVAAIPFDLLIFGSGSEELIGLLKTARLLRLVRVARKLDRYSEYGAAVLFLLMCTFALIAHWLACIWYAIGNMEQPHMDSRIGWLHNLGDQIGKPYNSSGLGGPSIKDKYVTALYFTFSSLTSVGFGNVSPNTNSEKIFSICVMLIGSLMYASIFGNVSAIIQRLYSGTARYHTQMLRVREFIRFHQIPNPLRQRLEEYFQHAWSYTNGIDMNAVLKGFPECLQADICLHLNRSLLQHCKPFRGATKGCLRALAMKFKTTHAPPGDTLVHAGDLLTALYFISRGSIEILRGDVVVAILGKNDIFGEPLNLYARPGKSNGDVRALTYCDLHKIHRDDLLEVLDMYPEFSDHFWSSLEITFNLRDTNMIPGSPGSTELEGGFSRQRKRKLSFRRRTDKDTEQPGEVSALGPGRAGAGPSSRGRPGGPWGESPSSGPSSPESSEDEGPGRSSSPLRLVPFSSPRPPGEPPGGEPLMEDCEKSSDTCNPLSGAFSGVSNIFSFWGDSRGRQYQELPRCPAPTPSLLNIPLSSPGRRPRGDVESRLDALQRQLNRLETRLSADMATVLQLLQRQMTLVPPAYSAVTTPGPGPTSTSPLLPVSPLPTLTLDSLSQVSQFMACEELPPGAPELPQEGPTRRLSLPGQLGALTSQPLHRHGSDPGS
SERT, sequence (P31652 whole entry): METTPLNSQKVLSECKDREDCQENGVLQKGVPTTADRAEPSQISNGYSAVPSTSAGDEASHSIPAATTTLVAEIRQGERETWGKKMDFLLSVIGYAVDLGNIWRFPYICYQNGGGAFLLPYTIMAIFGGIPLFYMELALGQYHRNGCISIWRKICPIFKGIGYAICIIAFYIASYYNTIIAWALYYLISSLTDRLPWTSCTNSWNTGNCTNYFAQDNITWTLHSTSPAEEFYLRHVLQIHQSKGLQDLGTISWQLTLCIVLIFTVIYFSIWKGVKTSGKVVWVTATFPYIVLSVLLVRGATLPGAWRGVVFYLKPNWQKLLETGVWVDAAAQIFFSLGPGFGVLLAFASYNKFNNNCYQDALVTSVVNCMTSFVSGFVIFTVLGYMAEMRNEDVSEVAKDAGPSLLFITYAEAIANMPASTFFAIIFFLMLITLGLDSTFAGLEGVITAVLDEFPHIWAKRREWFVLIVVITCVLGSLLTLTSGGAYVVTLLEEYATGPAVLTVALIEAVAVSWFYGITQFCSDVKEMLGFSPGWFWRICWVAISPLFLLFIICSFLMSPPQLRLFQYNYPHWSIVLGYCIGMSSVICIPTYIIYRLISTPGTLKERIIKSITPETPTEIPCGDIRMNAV
VMAT2, sequence (Q01827 whole entry): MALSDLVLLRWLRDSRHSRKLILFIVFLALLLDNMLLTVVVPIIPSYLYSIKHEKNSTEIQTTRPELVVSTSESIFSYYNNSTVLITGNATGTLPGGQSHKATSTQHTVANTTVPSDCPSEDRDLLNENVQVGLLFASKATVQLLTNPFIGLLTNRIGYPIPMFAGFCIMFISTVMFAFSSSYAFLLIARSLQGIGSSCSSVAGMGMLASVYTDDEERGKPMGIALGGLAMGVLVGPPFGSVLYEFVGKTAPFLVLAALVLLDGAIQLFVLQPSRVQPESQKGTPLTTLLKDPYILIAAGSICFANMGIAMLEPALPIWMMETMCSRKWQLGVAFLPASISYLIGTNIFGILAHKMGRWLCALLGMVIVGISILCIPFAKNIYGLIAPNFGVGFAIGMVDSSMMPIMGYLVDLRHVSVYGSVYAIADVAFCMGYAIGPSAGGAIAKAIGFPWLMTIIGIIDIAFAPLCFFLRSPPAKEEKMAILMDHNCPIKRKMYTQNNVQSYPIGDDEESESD
DAT, sequence (P23977 whole entry): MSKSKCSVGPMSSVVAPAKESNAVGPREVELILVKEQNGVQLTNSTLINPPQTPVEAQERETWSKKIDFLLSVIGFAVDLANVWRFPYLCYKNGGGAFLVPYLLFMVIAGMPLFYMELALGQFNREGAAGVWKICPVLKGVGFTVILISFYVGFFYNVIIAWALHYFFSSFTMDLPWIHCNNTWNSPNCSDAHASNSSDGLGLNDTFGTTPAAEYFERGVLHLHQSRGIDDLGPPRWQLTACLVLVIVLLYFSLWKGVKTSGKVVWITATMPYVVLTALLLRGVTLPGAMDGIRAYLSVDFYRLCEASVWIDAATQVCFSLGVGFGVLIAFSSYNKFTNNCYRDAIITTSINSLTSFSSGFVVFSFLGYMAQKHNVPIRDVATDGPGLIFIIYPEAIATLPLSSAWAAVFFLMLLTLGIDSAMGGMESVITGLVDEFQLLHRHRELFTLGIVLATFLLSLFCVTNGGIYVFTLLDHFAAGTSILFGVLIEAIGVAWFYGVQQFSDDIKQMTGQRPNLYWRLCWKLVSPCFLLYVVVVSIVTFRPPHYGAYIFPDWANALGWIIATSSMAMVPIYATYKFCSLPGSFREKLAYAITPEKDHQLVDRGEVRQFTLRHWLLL
α7 nAChRs, sequence (Q05941 23-502): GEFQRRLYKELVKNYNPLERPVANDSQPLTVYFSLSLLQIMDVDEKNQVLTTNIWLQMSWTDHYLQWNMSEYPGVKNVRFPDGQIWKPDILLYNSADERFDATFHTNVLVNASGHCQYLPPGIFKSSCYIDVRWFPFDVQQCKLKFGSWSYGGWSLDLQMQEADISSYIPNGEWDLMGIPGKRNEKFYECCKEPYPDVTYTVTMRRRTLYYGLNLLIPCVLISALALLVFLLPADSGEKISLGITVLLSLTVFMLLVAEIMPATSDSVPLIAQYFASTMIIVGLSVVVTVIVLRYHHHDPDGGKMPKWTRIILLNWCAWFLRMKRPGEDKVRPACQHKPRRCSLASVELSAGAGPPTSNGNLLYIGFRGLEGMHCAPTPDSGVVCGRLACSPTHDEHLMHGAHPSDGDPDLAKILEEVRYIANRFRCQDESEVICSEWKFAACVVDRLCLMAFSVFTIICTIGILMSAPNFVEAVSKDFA
α4β2 nAChRs, sequence (P09483 31-630): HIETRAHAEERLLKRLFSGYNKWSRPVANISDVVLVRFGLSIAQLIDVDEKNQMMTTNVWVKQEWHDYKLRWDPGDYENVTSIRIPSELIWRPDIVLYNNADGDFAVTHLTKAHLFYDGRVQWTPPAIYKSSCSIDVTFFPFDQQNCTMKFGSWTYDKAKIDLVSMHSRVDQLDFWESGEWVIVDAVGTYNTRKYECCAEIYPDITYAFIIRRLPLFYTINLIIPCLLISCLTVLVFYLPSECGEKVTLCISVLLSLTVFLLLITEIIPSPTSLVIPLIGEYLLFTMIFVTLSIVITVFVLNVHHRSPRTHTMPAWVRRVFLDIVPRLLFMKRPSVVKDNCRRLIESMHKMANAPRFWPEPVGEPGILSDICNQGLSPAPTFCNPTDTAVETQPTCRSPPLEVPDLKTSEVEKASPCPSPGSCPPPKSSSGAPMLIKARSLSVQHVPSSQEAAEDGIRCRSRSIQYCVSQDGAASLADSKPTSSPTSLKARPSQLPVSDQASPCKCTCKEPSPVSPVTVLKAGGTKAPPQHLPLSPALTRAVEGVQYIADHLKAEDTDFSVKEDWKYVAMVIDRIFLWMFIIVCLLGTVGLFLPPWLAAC
α4β2 nAChRs, sequence (P12390 25-500): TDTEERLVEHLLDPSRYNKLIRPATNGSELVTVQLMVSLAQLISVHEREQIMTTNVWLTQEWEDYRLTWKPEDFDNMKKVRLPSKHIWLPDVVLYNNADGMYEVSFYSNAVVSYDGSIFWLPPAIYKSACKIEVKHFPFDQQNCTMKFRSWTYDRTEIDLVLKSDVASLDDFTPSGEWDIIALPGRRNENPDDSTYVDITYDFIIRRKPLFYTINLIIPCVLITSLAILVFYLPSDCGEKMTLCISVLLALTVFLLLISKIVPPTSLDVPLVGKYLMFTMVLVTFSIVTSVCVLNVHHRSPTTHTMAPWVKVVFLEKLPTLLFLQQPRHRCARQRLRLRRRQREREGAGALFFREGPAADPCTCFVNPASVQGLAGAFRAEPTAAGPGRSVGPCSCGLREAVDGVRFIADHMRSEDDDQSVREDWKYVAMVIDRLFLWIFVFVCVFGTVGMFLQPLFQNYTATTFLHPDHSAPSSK

COc1ccc(CCC2CCCC(CCc3ccc(OC)cc3)N2C[C@@H](O)CO)cc1.Cl (stereo in doubt) [GZ-793A, R-N-(1,2-dihydroxypropyl)-2,6-cis-di-(4-methoxyphenethyl)piperidine hydrochloride]
selectivity for VMAT2 over nAChRs [1]: > 1000 fold

COc1ccc(CCCN[C@H](C)Cc2ccccc2)cc1 [GZ-11610, R-3-(4-methoxyphenyl)-N-(1-phenylpropan-2-yl)propan-1-amine]
Ki [2]: 2.51 µM
Imax of [3H]DA uptake at DAT ([2]; 0.1 nM - 0.1 mM): > 95%
Ki [3]: 9.5 µM
Imax of [3H]dofetilide binding to hERG channels ([3]; HEK-293 cell membranes, 0.1 nM - 0.1 mM): > 80%
Imax, inhibition of [3H]NIC binding [4]: < 20%
maximal inhibition (Imax) of [3H]DA uptake at VMAT2 ([5]; 0.1 nM - 0.1 mM): > 95%
Ki ([5]; read-out: Ki, inhibition of [3H]DA uptake at VMAT2, rat striatal synaptic vesicles): 0.0087 µM
effect on distance traveled after METH in the METH-sensitized group ([6]; 15 min before METH 1 mg/kg s.c., vs vehicle): reduced the distance traveled
effect on locomotor activity in the saline group ([6]; one-way ANOVA): no significant GZ-11610 effects on locomotor activity
Imax, inhibition of [3H]MLA binding [7]: < 20%
Imax of [3H]5-HT uptake at SERT [8]: > 95%
Ki [8]: 5.55 µM
effect on distance traveled after METH in the METH-sensitized group [9]: dose-dependently reduced the distance traveled

CN[C@@H](C)Cc1ccccc1 [METH, (+)-Methamphetamine hydrochloride]
LogP [10]: 2.10
distance traveled compared to saline, Day 10 ([11]; METH 1 mg/kg s.c. once daily for 10 days): increased distance traveled (p < 0.05)
distance traveled compared to saline, Day 1 ([11]; acute METH 1 mg/kg s.c.): increased (p < 0.05) distance traveled

COc1cc2c(cc1OC)[C@H]1C[C@@H](O)[C@H](CC(C)C)CN1CC2 [dihydrotetrabenazene]
reduction of METH-evoked DA efflux [12]: 60%

CN1[C@@H](CC(=O)c2ccccc2)CCC[C@H]1C[C@H](O)c1ccccc1 [lobeline]
reduction of METH-evoked DA efflux [12]: 60%
